Source: ChEMBL document CHEMBL1914423, “New imidazo[2,1-b]thiazole derivatives: synthesis, in vitro anticancer evaluation, and in silico studies” (Eur J Med Chem, 2011)

Assays:
[1] = Antiproliferative activity against human A375P cells after 48 hrs by MTT assay; type: functional, cell-based
Summary of the method: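 A375P cells in DMEM with 10% FBS at 37 °C, 5% CO2. Seeded at 5×10³ cells/well, held 24 h, then treated with 12-point 3-fold serial dilutions for 48 h. Viability by MTT reduction. IC50 values are means of triplicate experiments.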

CCRF-CEM = test: Anticancer activity against human CCRF-CEM cells assessed as cell growth at 10^-5 M after 48 hrs by SRB assay; type: functional; conditions: read-out: Activity
Summary of the method: (§1)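 NCI-60 single-dose screen at one concentration. Cells grown in RPMI 1640 with 5% FBS and 2 mM L-glutamine, plated at 5000–40,000 cells/well, and pre-incubated 24 h at 37 °C in 5% CO2 before DMSO-dissolved drug was added. Cells fixed with TCA, SRB-stained, absorbance read at 515 nm. Percent growth calculated against time-zero and untreated control plates.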

K562 = test: Anticancer activity against human K562 cells assessed as cell growth at 10^-5 M after 48 hrs by SRB assay; type: functional; conditions: K562, 48 h, read-out: Activity; summary of the method: as §1
RPMI-8226 = test: Anticancer activity against human RPMI8226 cells assessed as cell growth at 10^-5 M after 48 hrs by SRB assay; type: functional; conditions: RPMI-8226, 48 h, read-out: Activity
SR = test: Anticancer activity against human SR cells assessed as cell growth at 10^-5 M after 48 hrs by SRB assay; type: functional; conditions: read-out: Activity
Summary of the method: (§2)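 NCI-60 single-dose screen: cells in RPMI 1640 with 5% FBS and 2 mM L-glutamine, plated at 5000–40,000 cells/well by doubling time, and preincubated 24 h at 37 °C. Compound given at one concentration from DMSO stock. Cells TCA-fixed and SRB-stained, absorbance at 515 nm. Percent growth relative to time-zero and untreated controls; inhibition % = 100 − growth %.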

HOP-92 = test: Anticancer activity against human HOP92 cells assessed as cell growth at 10^-5 M after 48 hrs by SRB assay; type: functional; conditions: HOP-92, 48 h, read-out: Activity; summary of the method: as §1
NCI-H226 = test: Anticancer activity against human NCI-H226 cells assessed as cell growth at 10^-5 M after 48 hrs by SRB assay; type: functional; conditions: NCI-H226, 48 h, read-out: Activity
NCI-H322M = test: Anticancer activity against human NCI-H322M cells assessed as cell growth at 10^-5 M after 48 hrs by SRB assay; type: functional; conditions: read-out: Activity
HCT-15 = test: Anticancer activity against human HCT15 cells assessed as cell growth at 10^-5 M after 48 hrs by SRB assay; type: functional; conditions: HCT-15, 48 h, read-out: Activity; summary of the method: as §1
HT-29 = test: Anticancer activity against human HT-29 cells assessed as cell growth at 10^-5 M after 48 hrs by SRB assay; type: functional; conditions: HT-29, 48 h, read-out: Activity; summary of the method: as §1
KM12 = test: Anticancer activity against human KM12 cells assessed as cell growth at 10^-5 M after 48 hrs by SRB assay; type: functional; conditions: KM12, 48 h, read-out: Activity; summary of the method: as §1
SW-620 = test: Anticancer activity against human SW620 cells assessed as cell growth at 10^-5 M after 48 hrs by SRB assay; type: functional; conditions: SW-620, 48 h, read-out: Activity; summary of the method: as §2
SF-268 = test: Anticancer activity against human SF268 cells assessed as cell growth at 10^-5 M after 48 hrs by SRB assay; type: functional; conditions: SF-268, 48 h, read-out: Activity
SF-295 = test: Anticancer activity against human SF295 cells assessed as cell growth at 10^-5 M after 48 hrs by SRB assay; type: functional; conditions: SF-295, 48 h, read-out: Activity
SNB-19 = test: Anticancer activity against human SNB19 cells assessed as cell growth at 10^-5 M after 48 hrs by SRB assay; type: functional; conditions: SNB-19, 48 h, read-out: Activity
Malme-3M = test: Anticancer activity against human MALME-3M cells assessed as cell growth at 10^-5 M after 48 hrs by SRB assay; type: functional; conditions: read-out: Activity; summary of the method: as §1
MDA-MB-435 = test: Anticancer activity against human MDA-MB-435 cells assessed as cell growth at 10^-5 M after 48 hrs by SRB assay; type: functional; conditions: MDA-MB-435, 48 h, read-out: Activity
SK-MEL-2 = test: Anticancer activity against human SK-MEL-2 cells assessed as cell growth at 10^-5 M after 48 hrs by SRB assay; type: functional; conditions: SK-MEL-2, 48 h, read-out: Activity
SK-MEL-5 = test: Anticancer activity against human SK-MEL-5 cells assessed as cell growth at 10^-5 M after 48 hrs by SRB assay; type: functional; conditions: SK-MEL-5, 48 h, read-out: Activity
UACC-257 = test: Anticancer activity against human UACC257 cells assessed as cell growth at 10^-5 M after 48 hrs by SRB assay; type: functional; conditions: UACC-257, 48 h, read-out: Activity; summary of the method: as §2
IGROV-1 = test: Anticancer activity against human IGROV1 cells assessed as cell growth at 10^-5 M after 48 hrs by SRB assay; type: functional; conditions: IGROV-1, 48 h, read-out: Activity; summary of the method: as §1
OVCAR-5 = test: Anticancer activity against human OVCAR5 cells assessed as cell growth at 10^-5 M after 48 hrs by SRB assay; type: functional; conditions: OVCAR-5, 48 h, read-out: Activity
OVCAR-8 = test: Anticancer activity against human OVCAR8 cells assessed as cell growth at 10^-5 M after 48 hrs by SRB assay; type: functional; conditions: OVCAR-8, 48 h, read-out: Activity
NCI/ADR-RES = test: Anticancer activity against human NCI/ADR-RES cells assessed as cell growth at 10^-5 M after 48 hrs by SRB assay; type: functional; conditions: read-out: Activity
SK-OV-3 = test: Anticancer activity against human SKOV3 cells assessed as cell growth at 10^-5 M after 48 hrs by SRB assay; type: functional; conditions: SK-OV-3, 48 h, read-out: Activity
786-0 = test: Anticancer activity against human 786-0 cells assessed as cell growth at 10^-5 M after 48 hrs by SRB assay; type: functional; conditions: 786-0, 48 h, read-out: Activity; summary of the method: as §1
A498 = test: Anticancer activity against human A498 cells assessed as cell growth at 10^-5 M after 48 hrs by SRB assay; type: functional; conditions: A498, 48 h, read-out: Activity; summary of the method: as §1
CAKI-1 = test: Anticancer activity against human Caki1 cells assessed as cell growth at 10^-5 M after 48 hrs by SRB assay; type: functional; conditions: CAKI-1, 48 h, read-out: Activity; summary of the method: as §1
UO-31 = test: Anticancer activity against human UO31 cells assessed as cell growth at 10^-5 M after 48 hrs by SRB assay; type: functional; conditions: UO-31, 48 h, read-out: Activity; summary of the method: as §2
PC-3 = test: Anticancer activity against human PC3 cells assessed as cell growth at 10^-5 M after 48 hrs by SRB assay; type: functional; conditions: PC-3, 48 h, read-out: Activity
MCF7 = test: Anticancer activity against human MCF7 cells assessed as cell growth at 10^-5 M after 48 hrs by SRB assay; type: functional; conditions: MCF7, 48 h, read-out: Activity; summary of the method: as §1
T47D = test: Anticancer activity against human T47D cells assessed as cell growth at 10^-5 M after 48 hrs by SRB assay; type: functional; conditions: read-out: Activity; summary of the method: as §2

SMILES	IC50 [1]	growth at 10 µM (CCRF-CEM)	growth at 10 µM (K562)	growth at 10 µM (RPMI-8226)	growth at 10 µM (SR)	growth at 10 µM (HOP-92)	growth at 10 µM (NCI-H226)	growth at 10 µM (NCI-H322M)	growth at 10 µM (HCT-15)	growth at 10 µM (HT-29)	growth at 10 µM (KM12)	growth at 10 µM (SW-620)	growth at 10 µM (SF-268)	growth at 10 µM (SF-295)	growth at 10 µM (SNB-19)	growth at 10 µM (Malme-3M)	growth at 10 µM (MDA-MB-435)	growth at 10 µM (SK-MEL-2)	growth at 10 µM (SK-MEL-5)	growth at 10 µM (UACC-257)	other results
O=C(NCCNc1nccc(-c2c(-c3cccc(O)c3)nc3sccn23)n1)Nc1cccc(C(F)(F)F)c1	4.2 µM	23.1%	70.6%	-4.81%	59.2%	54.5%	97%	76.8%	84.7%	38.9%	14.1%	30.3%	26.2%	75.5%	89.5%	23.6%	-3.01%	54.4%	53.5%	25.3%	growth at 10 µM (IGROV-1): 65.6%; growth at 10 µM (OVCAR-5): 117%; growth at 10 µM (OVCAR-8): 41.1%; growth at 10 µM (NCI/ADR-RES): 108%; growth at 10 µM (SK-OV-3): 85%; growth at 10 µM (786-0): 79.4%; growth at 10 µM (A498): 111%; growth at 10 µM (CAKI-1): 90.3%; growth at 10 µM (UO-31): 75.2%; growth at 10 µM (PC-3): 26.7%; growth at 10 µM (MCF7): 55.6%; growth at 10 µM (T47D): 63.8%
COc1cccc(-c2nc3sccn3c2-c2ccnc(NCCNC(=O)c3cc(N4CCOCC4)cc(C(F)(F)F)c3)n2)c1	> 10 µM	49.4%	90.1%	39.1%	80.7%	59.1%	104%	96.6%	88.5%	58.5%	83.2%	109%	85.7%	83.7%	103%	80.8%	62.8%	76.2%	66.2%	89.5%	growth at 10 µM (IGROV-1): 67.5%; growth at 10 µM (OVCAR-5): 110%; growth at 10 µM (NCI/ADR-RES): 76.5%; growth at 10 µM (SK-OV-3): 99.4%; growth at 10 µM (786-0): 74.4%; growth at 10 µM (A498): 86%; growth at 10 µM (CAKI-1): 83%; growth at 10 µM (UO-31): 60.2%; growth at 10 µM (PC-3): 66.3%; growth at 10 µM (MCF7): 84.9%; growth at 10 µM (T47D): 86.3%
O=C(NCCNc1nccc(-c2c(-c3cccc(O)c3)nc3sccn23)n1)c1cccc(C(F)(F)F)c1	2.1 µM	37.5%	56.2%	44.2%	97%	83.8%	88.5%	103%	87.8%	81.1%	81%	107%	86.7%	69.6%	116%	0.75%	21.7%	62.1%	52.6%	14.3%	growth at 10 µM (IGROV-1): 62.1%; growth at 10 µM (OVCAR-5): 113%; growth at 10 µM (NCI/ADR-RES): 98.3%; growth at 10 µM (SK-OV-3): 84.2%; growth at 10 µM (786-0): 89.3%; growth at 10 µM (A498): 84.5%; growth at 10 µM (CAKI-1): 75.6%; growth at 10 µM (UO-31): 73.4%; growth at 10 µM (PC-3): 67.3%; growth at 10 µM (MCF7): 75.3%; growth at 10 µM (T47D): 69.5%
